Reference: ChEMBL document CHEMBL4138145, “Cyclic Cystine-Bridged Peptides from the Marine Sponge Clathria basilana Induce Apoptosis in Tumor Cells and Depolarize the Bacterial Cytoplasmic Membrane” (J Nat Prod, 2017)
Calls of active or inactive are those of the source. Where a SMILES comes first, the peptide text is derived from it. Bridges are numbered along the chain shown (N, C = ends). The star is where a group is joined. X1 = CC(C)[C@H](C)C(=O)*; X2 = C(=C\c1ccccc1)/N*

Columns and labels:
[1] = tested on: Mycobacterium tuberculosis; test: Antimicrobial activity against Mycobacterium tuberculosis H37Rv up to 100 uM after 5 days by resazurin dye based assay; format: functional, organism-based
Procedure, shortened: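 M. tuberculosis H37Rv was grown aerobically at 37 °C in Middlebrook 7H9 with ADS enrichment, 0.5% glycerol and 0.05% tyloxapol, then precultured to log phase (OD600 0.5−1). Cells were seeded at 1 × 10^5 per well on 2-fold dilutions over 100−0.78 μM and held 5 days at 37 °C. Resazurin was added for 16 h at ambient temperature, then cells were formalin-fixed and fluorescence read (ex 540, em 590 nm). Growth is relative to rifampicin (0%) and DMSO (100%).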

A2780 = test: Cytotoxicity against human A2780 cells assessed as reduction in cell viability after 72 hrs by MTT assay; format: functional, cell-based; details: A2780, 72 h
Procedure, shortened: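 A2780 ovarian carcinoma cells were grown in RPMI-1640 with 10% FBS, penicillin and streptomycin, about 9000 cells/well, preincubated overnight. Increasing compound concentrations were applied for 72 h, then MTT was added. Absorbance read at 544 nm minus the 690 nm reference.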

Ramos [2] = test: Cytotoxicity against human Ramos cells assessed as reduction in cell viability after 24 hrs by MTT assay; format: functional, cell-based
Procedure, shortened: (§1)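 Suspension cells at 5 × 10^5 cells/mL, exposed 24 h to varying compound concentrations; 0.1% v/v DMSO as negative control. MTT added to 1 mg/mL final for 60 min, cells pelleted, formazan extracted in DMSO for 25 min at rt, A570 read with 650 nm reference. Viability relative to DMSO set at 100%; IC50 from fitted curves.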

[3] = Cytotoxicity against human Jurkat 16 cells assessed as reduction in cell viability after 24 hrs by MTT assay; format: functional, cell-based; procedure, shortened: as §1
NOMO-1 = test: Cytotoxicity against human NOMO1 cells assessed as reduction in cell viability after 24 hrs by MTT assay; format: functional, cell-based; details: NOMO-1, 24 h; procedure, shortened: as §1
HL-60 = test: Cytotoxicity against human HL60 cells assessed as reduction in cell viability after 24 hrs by MTT assay; format: functional, cell-based; details: HL-60, 24 h; procedure, shortened: as §1
Homo sapiens [4] = species: Homo sapiens; test: Induction of apoptosis in human Jurkat 16 cells assessed as activation of caspase 3 at 10 uM using Ac-DEVD-AMC as substrate measured up to 4 hrs by immuno blot analysis; format: functional, cell-based
Homo sapiens [5] = species: Homo sapiens; test: Induction of apoptosis in human Jurkat 16 cells assessed as maximum activation of caspase 3 at 10 uM using Ac-DEVD-AMC as substrate measured after 6 to 7 hrs by immuno blot analysis; format: functional, cell-based
Ramos [6] = test: Induction of apoptosis in human Ramos cells assessed as activation of caspase 3 at 10 uM using Ac-DEVD-AMC as substrate measured up to 4 hrs by immuno blot analysis; format: functional, cell-based
Ramos [7] = test: Induction of apoptosis in human Ramos cells assessed as maximum activation of caspase 3 at 10 uM using Ac-DEVD-AMC as substrate measured after 6 to 7 hrs by immuno blot analysis; format: functional, cell-based
Homo sapiens [8] = species: Homo sapiens; test: Induction of apoptosis in human Jurkat 16 cells assessed as activation of caspase 3 at 1 uM using Ac-DEVD-AMC as substrate measured up to 4 hrs by […]; format: functional, cell-based
Homo sapiens [9] = species: Homo sapiens; test: Induction of apoptosis in human Jurkat 16 cells assessed as maximum activation of caspase 3 at 1 uM using Ac-DEVD-AMC as substrate measured after 6 to 7 hrs by immuno blot analysis; format: functional, cell-based
Ramos [10] = test: Induction of apoptosis in human Ramos cells assessed as activation of caspase 3 at 1 uM using Ac-DEVD-AMC as substrate measured up to 4 hrs by immuno blot analysis; format: functional, cell-based
Ramos [11] = test: Induction of apoptosis in human Ramos cells assessed as maximum activation of caspase 3 at 1 uM using Ac-DEVD-AMC as substrate measured after 6 to 7 hrs by immuno blot analysis; format: functional, cell-based
Homo sapiens [12] = species: Homo sapiens; test: Induction of apoptosis in human Jurkat 16 cells assessed as increase in PARP cleavage at 10 uM measured up to 4 to 8 hrs by immuno blot analysis; format: functional, cell-based
Ramos [13] = test: Induction of apoptosis in human Ramos cells assessed as increase in PARP cleavage at 10 uM measured up to 4 to 8 hrs by immuno blot analysis; format: functional, cell-based
Procedure, shortened: (§2)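 Ramos cells were exposed for 2–8 h with or without Q-VD-OPh 10 μM; staurosporine 2.5 μM served as positive control. Cells were lysed in Tris/Triton buffer with phosphatase and protease inhibitors. Then 25 μg protein was run on 10% SDS-PAGE and blotted to PVDF for PARP cleavage, with β-actin as loading control.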

Ramos [14] = test: Induction of apoptosis in human Ramos cells assessed as PARP cleavage at 10 uM cotreated with pan-caspase inhibitor QVD-OPh measured after 2 to 8 hrs by Western blot analysis; format: functional, cell-based; procedure, shortened: as §2
MEF = test: Inhibition of autophagy in mouse MEF expressing mCitrine-hLC3B assessed as reduction in amino acid starvation-induced degradation of LC3 at 10 uM after 4 hrs by flow cytometry; format: functional, cell-based
Procedure, shortened: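 MEFs stably expressing mCitrine-hLC3B were held 4 h in full medium or EBSS starvation medium with 10 μM compound; bafilomycin A1 10 nM was the inhibition control. Cells were trypsinized, washed and read by flow cytometry for median mCitrine fluorescence. Values normalized to DMSO-treated full-medium cells; mean ± SD of 3 independent analyses; Student's t test.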

Staphylococcus aureus [15] = test: Antimicrobial activity against Staphylococcus aureus after 16 to 20 hrs by broth micro dilution method; format: functional
Procedure, shortened: (§3)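 Broth microdilution per CLSI in cation-adjusted Mueller-Hinton broth. Inoculum made by direct colony suspension, 5 × 10^5 CFU/mL final, added to serial 2-fold compound dilutions. Plates kept 16–20 h at 37 °C in ambient air. MIC is the lowest concentration with no visible growth. Strains are ATCC CLSI quality-control strains; A. baumannii 09987 is a Bonn clinical isolate.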

Enterococcus faecium = test: Antimicrobial activity against vancomycin-resistant Enterococcus faecium isolate BM 4147-1 after 16 to 20 hrs by broth micro dilution method; format: functional
Klebsiella pneumoniae = test: Antimicrobial activity against Klebsiella pneumoniae after 16 to 20 hrs by broth micro dilution method; format: functional, organism-based; procedure, shortened: as §3
Klebsiella aerogenes = test: Antimicrobial activity against Enterobacter aerogenes after 16 to 20 hrs by broth micro dilution method; format: functional, organism-based; procedure, shortened: as §3
Escherichia coli = test: Antimicrobial activity against Escherichia coli after 16 to 20 hrs by broth micro dilution method; format: functional, organism-based; procedure, shortened: as §3
Pseudomonas aeruginosa = test: Antimicrobial activity against Pseudomonas aeruginosa after 16 to 20 hrs by broth micro dilution method; format: functional, organism-based; procedure, shortened: as §3
Acinetobacter baumannii = test: Antimicrobial activity against Acinetobacter baumannii isolate 09987 after 16 to 20 hrs by broth micro dilution method; format: functional, organism-based; procedure, shortened: as §3
Bacillus subtilis [16] = test: Induction of cell envelope stress in Bacillus subtilis isolate 1S34 assessed as increase in liaI promoter activity at 20 nmol after 14 to 18 hrs by beta-galactosidase reporter gene assay; format: functional, organism-based
Procedure, shortened: (§4)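 Agar-based β-galactosidase promoter-reporter assay. B. subtilis 1S34 grown to stationary phase in LB with spectinomycin 50 μg/mL, then set at 3 × 10^7 CFU/mL in LB soft agar (0.7%) containing X-Gal 150 μg/mL. Test compounds spotted at 20 nmol; reference antibiotics given on paper discs (5–30 μg). Plates read for promoter induction after 14–18 h at 30 °C.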

Bacillus subtilis [17] = test: Induction of cell envelope stress in Bacillus subtilis isolate 1S34 assessed as increase in ypuA promoter activity at 20 nmol after 14 to 18 hrs by beta-galactosidase reporter gene assay; format: functional, organism-based; procedure, shortened: as §4
Bacillus subtilis [18] = test: Induction of DNA damage in Bacillus subtilis isolate 1S34 assessed as increase in yorB promoter activity at 20 nmol after 14 to 18 hrs by beta-galactosidase reporter gene assay; format: functional, organism-based; procedure, shortened: as §4
Bacillus subtilis [19] = test: Induction of RNA damage in Bacillus subtilis isolate 1S34 assessed as increase in helD promoter activity at 20 nmol after 14 to 18 hrs by beta-galactosidase reporter gene assay; format: functional, organism-based; procedure, shortened: as §4
Bacillus subtilis [20] = test: Induction of translation arrest in Bacillus subtilis isolate 1S34 assessed as increase in bmrC promoter activity at 20 nmol after 14 to 18 hrs by beta-galactosidase reporter gene assay; format: functional, organism-based
Staphylococcus aureus [21] = test: Disruption of inner membrane potential in Staphylococcus aureus NCTC 8325 at 0.2 uM measured after 30 to 60 mins by DiOC2(3) dye based fluorescence assay; format: functional, organism-based
Procedure, shortened: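 S. aureus NCTC 8325 grown to exponential phase in LB, resuspended in PBS at OD600 0.5, and loaded with 30 μM DiOC2(3) for 15 min before compound addition. Fluorescence read 30 and 60 min later: excitation 485 nm, emission 530 nm (green) and 630 nm (red). Controls were CCCP 5 μM and DMSO. Two runs on different days with independent cultures.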

CC[C@H](C)[C@@H]1NC(=O)[C@@H](NC(=O)[C@@H](C)C(C)C)CSSC[C@@H](C(=O)N/C=C/c2ccccc2)NC(=O)[C@H]([C@@H](C)CC)NC(=O)[C@H]([C@@H](C)CC)NC(=O)[C@H]([C@@H](C)CC)NC1=O (X1-CIIIIC-X2; disulfide 1-6)
inactive: Activity [1] | Activity (Homo sapiens [8]) | Activity (Homo sapiens [9]) | Activity (Ramos [10]) | Activity (Ramos [11]) | Activity (Ramos [14]) | inhibition (MEF) | Activity (Klebsiella pneumoniae) | Activity (Klebsiella aerogenes) | Activity (Escherichia coli) | Activity (Pseudomonas aeruginosa) | Activity (Acinetobacter baumannii) | Activity (Bacillus subtilis [18]) | Activity (Bacillus subtilis [19]) | Activity (Bacillus subtilis [20])
4.6 µM: IC50 [3]
active: Activity (Homo sapiens [4]) | Activity (Homo sapiens [5]) | Activity (Ramos [6]) | Activity (Ramos [7]) | Activity (Homo sapiens [12]) | Activity (Ramos [13]) | Activity (Bacillus subtilis [16]) | Activity (Bacillus subtilis [17]) | Activity (Staphylococcus aureus [21])
6.2 µM: MIC (Staphylococcus aureus [15])
28 µM: IC50 (HL-60)
10 µM: IC50 (NOMO-1)
12 µM: MIC (Enterococcus faecium)
5.9 µM: IC50 (Ramos [2])
2.6 µM: IC50 (A2780)
